Columns and labels:
Type in all cases: functional
Rattus norvegicus [1] = experiment: Inhibition of egg albumin-induced allergic bronchospasm in sensitized, spontaneously breathing and anesthesized Harlan-Wistar rat assessed as drop in mean arterial blood pressure at 2 mg/kg, iv administered 1 min prior to antigen challenge (reference value: 49.7+/- 1.9 %)
In short: (§1)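 Male Harlan-Wistar rats (225–275 g) were sensitized with EA im (1 mg/rat) plus pertussis vaccine ip. After 13–15 days they were urethane-anesthetized (1.5 g/kg ip). Drug was given intraduodenally in methocel or iv in saline, then EA 2 mg/rat iv. Pulmonary ventilation pressure and mean arterial pressure were recorded. Individual responses were compared with a separate vehicle-control group mean; 4–15 rats/group.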

Rattus norvegicus [2] = experiment: Inhibition of egg albumin-induced allergic bronchospasm in sensitized, spontaneously breathing and anesthesized Harlan-Wistar rat assessed as inhibition of control allergic bronchospasm response at 2 mg/kg, iv administered 1 min prior to antigen challenge; in short: as §1
Rattus norvegicus [3] = experiment: Inhibition of egg albumin-induced allergic bronchospasm in sensitized, spontaneously breathing and anesthesized Harlan-Wistar rat assessed as inhibition of control allergic hypotension response at 2 mg/kg, iv administered 1 min prior to antigen challenge; in short: as §1
Rattus norvegicus [4] = experiment: Antiallergic activity against egg albumin-induced anaphylaxis in iv dosed sensitized rat compound administered 15 mins prior to antigen challenge as single dose by passive cutaneous anaphylaxis test
In short: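 Male Sprague–Dawley or Wistar rats (100–150 g) were passively sensitized by two intradermal dilutions of rat anti-egg-albumin serum, which was mainly IgE and raised with EA im (10 mg/kg) plus killed pertussis vaccine iv. After 48 h, drug or vehicle was given. Rats were then challenged iv with EA plus Evans Blue (25 mg/kg each). Spot diameter was read 20–30 min later; ≥5 rats/compound. % inhibition was calculated versus control mean diameter.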

Mast cell [5] = experiment: Inhibition of histamine release in Sprague-Dawley rat peritoneal mast cells at 1.25 uM after 10 mins by fluorimetry relative to control
In short: (§2)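 Peritoneal lavage cells from male Sprague–Dawley rats (200–300 g) were sensitized for 2 h at 37 °C in rat anti-EA serum with heparin. Cells were resuspended in buffered HBSS and challenged with EA. Drug was added together with antigen. After 10 min incubation, histamine was measured fluorimetrically. % inhibition was calculated versus release without drug.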

Mast cell [6] = experiment: Inhibition of histamine release in Sprague-Dawley rat peritoneal mast cells at 5 uM after 10 mins by fluorimetry relative to control; in short: as §2
Mast cell [7] = experiment: Inhibition of histamine release in Sprague-Dawley rat peritoneal mast cells at 20 uM after 10 mins by fluorimetry relative to control; in short: as §2
Rattus norvegicus [8] = experiment: Inhibition of egg albumin-induced allergic bronchospasm in sensitized, spontaneously breathing and anesthesized Harlan-Wistar rat assessed as drop in pulmonary arterial blood pressure at 2 mg/kg, iv administered 1 min prior to antigen challenge (reference value: 36.4 +/- 3.5 %); in short: as §1
Rattus norvegicus [9] = experiment: Inhibition of egg albumin-induced allergic bronchospasm in sensitized, spontaneously breathing and anesthesized Harlan-Wistar rat assessed as drop in pulmonary arterial blood pressure at 1.56 mg/kg administered intraduodenally 15 min prior to antigen challenge (reference value: 32.2 +/- 4.7 %); conditions: route intraduodenal; in short: as §1
Rattus norvegicus [10] = experiment: Inhibition of egg albumin-induced allergic bronchospasm in sensitized, spontaneously breathing and anesthesized Harlan-Wistar rat assessed as drop in mean arterial blood pressure at 50 mg/kg administered intraduodenally 15 min prior to antigen challenge (reference value: 46.3 +/- 3.5 %); conditions: route intraduodenal; in short: as §1
Rattus norvegicus [11] = experiment: Inhibition of egg albumin-induced allergic bronchospasm in sensitized, spontaneously breathing and anesthesized Harlan-Wistar rat assessed as drop in mean arterial blood pressure at 12.5 mg/kg administered intraduodenally 15 min prior to antigen challenge (reference value: 46.3 +/- 3.5 %); conditions: route intraduodenal; in short: as §1
Rattus norvegicus [12] = experiment: Inhibition of egg albumin-induced allergic bronchospasm in sensitized, spontaneously breathing and anesthesized Harlan-Wistar rat assessed as drop in mean arterial blood pressure at 6.25 mg/kg administered intraduodenally 15 min prior to antigen challenge (reference value: 46.3 +/- 3.5 %); conditions: route intraduodenal; in short: as §1
Rattus norvegicus [13] = experiment: Inhibition of egg albumin-induced allergic bronchospasm in sensitized, spontaneously breathing and anesthesized Harlan-Wistar rat assessed as drop in mean arterial blood pressure at 3.125 mg/kg administered intraduodenally 15 min prior to antigen challenge (reference value: 46.3 +/- 3.5 %); conditions: route intraduodenal; in short: as §1
Rattus norvegicus [14] = experiment: Inhibition of egg albumin-induced allergic bronchospasm in sensitized, spontaneously breathing and anesthesized Harlan-Wistar rat assessed as drop in mean arterial blood pressure at 1.56 mg/kg administered intraduodenally 15 min prior to antigen challenge (reference value: 46.3 +/- 3.5 %); conditions: route intraduodenal; in short: as §1
Rattus norvegicus [15] = experiment: Inhibition of egg albumin-induced allergic bronchospasm in sensitized, spontaneously breathing and anesthesized Harlan-Wistar rat assessed as inhibition of control allergic bronchospasm response at 50 mg/kg administered intraduodenally 15 min prior to antigen challenge; conditions: route intraduodenal; in short: as §1
Rattus norvegicus [16] = experiment: Inhibition of egg albumin-induced allergic bronchospasm in sensitized, spontaneously breathing and anesthesized Harlan-Wistar rat assessed as inhibition of control allergic bronchospasm response at 12.5 mg/kg administered intraduodenally 15 min prior to antigen challenge; conditions: route intraduodenal; in short: as §1
Rattus norvegicus [17] = experiment: Inhibition of egg albumin-induced allergic bronchospasm in sensitized, spontaneously breathing and anesthesized Harlan-Wistar rat assessed as inhibition of control allergic bronchospasm response at 6.25 mg/kg administered intraduodenally 15 min prior to antigen challenge; conditions: route intraduodenal; in short: as §1
Rattus norvegicus [18] = experiment: Inhibition of egg albumin-induced allergic bronchospasm in sensitized, spontaneously breathing and anesthesized Harlan-Wistar rat assessed as inhibition of control allergic bronchospasm response at 3.125 mg/kg administered intraduodenally 15 min prior to antigen challenge; conditions: route intraduodenal; in short: as §1
Rattus norvegicus [19] = experiment: Inhibition of egg albumin-induced allergic bronchospasm in sensitized, spontaneously breathing and anesthesized Harlan-Wistar rat assessed as inhibition of control allergic bronchospasm response at 1.56 mg/kg administered intraduodenally 15 min prior to antigen challenge; conditions: route intraduodenal; in short: as §1
Rattus norvegicus [20] = experiment: Inhibition of egg albumin-induced allergic bronchospasm in sensitized, spontaneously breathing and anesthesized Harlan-Wistar rat assessed as inhibition of control allergic hypotension response at 50 mg/kg administered intraduodenally 15 min prior to antigen challenge; conditions: route intraduodenal; in short: as §1
Rattus norvegicus [21] = experiment: Inhibition of egg albumin-induced allergic bronchospasm in sensitized, spontaneously breathing and anesthesized Harlan-Wistar rat assessed as inhibition of control allergic hypotension response at 12.5 mg/kg administered intraduodenally 15 min prior to antigen challenge; conditions: route intraduodenal; in short: as §1
Rattus norvegicus [22] = experiment: Inhibition of egg albumin-induced allergic bronchospasm in sensitized, spontaneously breathing and anesthesized Harlan-Wistar rat assessed as inhibition of control allergic hypotension response at 6.25 mg/kg administered intraduodenally 15 min prior to antigen challenge; conditions: route intraduodenal; in short: as §1
Rattus norvegicus [23] = experiment: Inhibition of egg albumin-induced allergic bronchospasm in sensitized, spontaneously breathing and anesthesized Harlan-Wistar rat assessed as inhibition of control allergic hypotension response at 3.125 mg/kg administered intraduodenally 15 min prior to antigen challenge; conditions: route intraduodenal; in short: as §1
Rattus norvegicus [24] = experiment: Inhibition of egg albumin-induced allergic bronchospasm in sensitized, spontaneously breathing and anesthesized Harlan-Wistar rat assessed as inhibition of control allergic hypotension response at 1.56 mg/kg administered intraduodenally 15 min prior to antigen challenge; conditions: route intraduodenal; in short: as §1
Rattus norvegicus [25] = experiment: Inhibition of egg albumin-induced allergic bronchospasm in sensitized, spontaneously breathing and anesthesized Harlan-Wistar rat assessed as inhibition of control allergic bronchospasm response compound administered intraduodenally 15 min prior to antigen challenge; in short: as §1
Rattus norvegicus [26] = experiment: Inhibition of egg albumin-induced allergic bronchospasm in sensitized, spontaneously breathing and anesthesized Harlan-Wistar rat assessed as inhibition of control allergic hypotension response compound administered intraduodenally 15 min prior to antigen challenge; conditions: in the assay text read “bronchospasm response” for “hypotension response”; in short: as §1
Rattus norvegicus [27] = experiment: Inhibition of egg albumin-induced allergic bronchospasm in sensitized, spontaneously breathing and anesthesized Harlan-Wistar rat assessed as drop in pulmonary arterial blood pressure at 50 mg/kg administered intraduodenally 15 min prior to antigen challenge (reference value: 32.2 +/- 4.7 %); conditions: route intraduodenal; in short: as §1
Rattus norvegicus [28] = experiment: Inhibition of egg albumin-induced allergic bronchospasm in sensitized, spontaneously breathing and anesthesized Harlan-Wistar rat assessed as drop in pulmonary arterial blood pressure at 12.5 mg/kg administered intraduodenally 15 min prior to antigen challenge (reference value: 32.2 +/- 4.7 %); conditions: route intraduodenal; in short: as §1
Rattus norvegicus [29] = experiment: Inhibition of egg albumin-induced allergic bronchospasm in sensitized, spontaneously breathing and anesthesized Harlan-Wistar rat assessed as drop in pulmonary arterial blood pressure at 6.25 mg/kg administered intraduodenally 15 min prior to antigen challenge (reference value: 32.2 +/- 4.7 %); conditions: route intraduodenal; in short: as §1
Rattus norvegicus [30] = experiment: Inhibition of egg albumin-induced allergic bronchospasm in sensitized, spontaneously breathing and anesthesized Harlan-Wistar rat assessed as drop in pulmonary arterial blood pressure at 3.125 mg/kg administered intraduodenally 15 min prior to antigen challenge (reference value: 32.2 +/- 4.7 %); conditions: route intraduodenal; in short: as §1

## O=C([O-])c1cc(=O)c2c(OCC(O)COc3cccc4oc(C(=O)[O-])cc(=O)c34)cccc2o1.[Na+].[Na+] [CROMOLYN SODIUM]
Rattus norvegicus [1]
  inhibition in vivo at 2 mg/kg: 38.8%
Rattus norvegicus [2]
  inhibition in vivo at 2 mg/kg: 63.8%
Rattus norvegicus [3]
  inhibition in vivo at 2 mg/kg: 22.4%
Rattus norvegicus [4]
  ED50: 0.6 mg/kg
Mast cell [5]
  inhibition at 1.25 µM: 20%
Mast cell [6]
  inhibition at 5 µM: 50%
Mast cell [7]
  inhibition at 20 µM: 75%
Rattus norvegicus [8]
  inhibition in vivo at 2 mg/kg: 13%

## CCCCCCc1sc2nc(C(=O)[O-])nc([O-])c2c1C.O.[Na+].[Na+]
Rattus norvegicus [9]
  inhibition in vivo at 1.56 mg/kg: 42%
Rattus norvegicus [10]
  inhibition in vivo at 50 mg/kg: 45%
Rattus norvegicus [11]
  inhibition in vivo at 12.5 mg/kg: 55.2%
Rattus norvegicus [12]
  inhibition in vivo at 6.25 mg/kg: 38.4%
Rattus norvegicus [13]
  inhibition in vivo at 3.125 mg/kg: 47.6%
Rattus norvegicus [14]
  inhibition in vivo at 1.56 mg/kg: 63.8%
Rattus norvegicus [15]
  inhibition in vivo at 50 mg/kg: 61.2%
Rattus norvegicus [16]
  inhibition in vivo at 12.5 mg/kg: 41%
Rattus norvegicus [17]
  inhibition in vivo at 6.25 mg/kg: 34.2%
Rattus norvegicus [18]
  inhibition in vivo at 3.125 mg/kg: 28.3%
Rattus norvegicus [19]
  inhibition in vivo at 1.56 mg/kg: 9.4%
Rattus norvegicus [20]
  inhibition in vivo at 50 mg/kg: 14%
Rattus norvegicus [21]
  inhibition in vivo at 12.5 mg/kg: 0%
Rattus norvegicus [22]
  inhibition in vivo at 6.25 mg/kg: 28.8%
Rattus norvegicus [23]
  inhibition in vivo at 3.125 mg/kg: 15.4%
Rattus norvegicus [24]
  inhibition in vivo at 1.56 mg/kg: 0%
Rattus norvegicus [25]
  inhibition: Dose-dependent effect
Rattus norvegicus [25]; intraduodenal
  ED50: 3.8 mg/kg
Rattus norvegicus [26]
  inhibition: Dose-dependent effect
Rattus norvegicus [26]; intraduodenal
  ED50: 3.8 mg/kg
Rattus norvegicus [27]
  inhibition in vivo at 50 mg/kg: 14%
Rattus norvegicus [28]
  inhibition in vivo at 12.5 mg/kg: 21.6%
Rattus norvegicus [29]
  inhibition in vivo at 6.25 mg/kg: 28%
Rattus norvegicus [30]
  inhibition in vivo at 3.125 mg/kg: 27.6%
